Source: PubChem
An excerpt weighted towards active compounds, which were near 2.2% of everything screened.
NF-kB neuron act = raises NF-kB expression in human neuronal cells. NF-kB reporter expression; stronger effect = higher value. fold change at 12.5 µM. 190,000 tested, 1.6% active. AID 1239; in the data active = fold change above about 3.3
FLuc act counter = affects firefly luciferase, flagging false hits in luciferase stimulation screens. P08659. ATPlite luciferase biochemical, luminescence, 10 min; 0 = ATP-free wells, 1 = DMSO control. activation factor at 10 µM. 200,000 tested, under 10 active;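 active = luciferase activation factor, scaled between plate controls, of at least 2 with compound at 10 µM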
Target sequence (P08659 whole entry, looked up): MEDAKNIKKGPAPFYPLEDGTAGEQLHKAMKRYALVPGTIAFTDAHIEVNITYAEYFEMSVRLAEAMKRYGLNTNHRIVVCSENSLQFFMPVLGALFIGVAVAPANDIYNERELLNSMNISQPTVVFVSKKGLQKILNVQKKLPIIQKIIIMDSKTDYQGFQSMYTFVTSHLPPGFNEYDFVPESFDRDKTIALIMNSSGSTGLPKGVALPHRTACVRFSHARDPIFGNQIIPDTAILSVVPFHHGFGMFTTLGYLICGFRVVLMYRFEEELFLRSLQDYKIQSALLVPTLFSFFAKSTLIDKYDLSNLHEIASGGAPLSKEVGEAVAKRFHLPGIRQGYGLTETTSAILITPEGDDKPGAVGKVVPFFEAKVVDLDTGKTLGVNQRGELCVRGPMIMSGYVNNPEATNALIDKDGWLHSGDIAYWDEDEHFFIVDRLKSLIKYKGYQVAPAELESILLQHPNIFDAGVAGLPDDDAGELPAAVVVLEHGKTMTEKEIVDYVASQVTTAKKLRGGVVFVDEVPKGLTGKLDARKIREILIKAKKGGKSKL
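Assay system: Luciferase/luciferin reagent mix; Medium: PBS as buffer for the ATP substrate; Dosing: test compounds dosed from 2 mM stocks in 100% DMSO; Times: 10 min, room temperature; Signal: luminescence from luciferase reaction; Read-out: luciferase activation; Controls: No-ATP low control, compound-free enzyme-plus-ATP high control.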
FLuc inh counter = Photinus pyralis luciferase inhibition counter-screen | P08659 | ATPLite firefly luciferase biochemical luminescence, 10 min | inhibition, % at 10 µM | 200,000 tested, 1.5% active;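 active = inhibition above about 50% when tested at 10 µM, limit read from the data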
PPC-1+TRAIL kill = PPC-1 cancer cell killing with TRAIL present. PPC-1 cells + TRAIL, ATPLite viability luminescence. cell killing (% activity), % at 4 µM or 5 µM. 220,000 tested, 0.41% active. AID 1443;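 active = cell killing above 50% in the first pass at 4 µM, then a duplicate retest at 5 µM averaging 50% or more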
APP 5'UTR act = activates APP 5'UTR luciferase reporter | activation, % at 2 µM | SH-SY5Y APP 5'UTR luciferase reporter, luminescence; zero percent = DMSO vehicle wells | 190,000 tested, 1% active;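 active = activation above a set limit, based on mean plus 3 SD of controls, cut at about 140% in these data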
TRAIL sens C8 = caspase-8 TRAIL sensitization; 360,000 tested, 1% active; inhibition (viability loss, TRAIL sensitization), % at 10 µM; NB7+C8 cells + TRAIL, ATPlite viability luminescence;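 active = compounds causing at least 50% loss of cell viability in the single-dose screen, relative to plate controls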
A number is an active result; – = inactive; · = not tested or not shown.

SMILES	NF-kB neuron act	FLuc act counter	FLuc inh counter	PPC-1+TRAIL kill	APP 5'UTR act	TRAIL sens C8
C[C@@]12CC[C@@H](C3=C(CCC3)C1)N2c1ccccc1	·	·	·	·	·	–
COc1ccc(-c2cc(-c3cc(C)ccc3O)[nH]n2)cc1	18	–	–	–	–	–
CCN(CC(=O)Nc1ccc2c(c1)OCCO2)C(=O)/C=C/c1ccccc1	–	–	–	–	–	–
CC(C)(C)OC(=O)NCCCC[C@H](NC(=O)c1[nH]cnc1C(=O)N[C@@H](Cc1ccccc1)C(=O)OC(C)(C)C)C(=O)OC(C)(C)C	·	·	·	–	·	58
COc1ccc(-c2csc(N3N=C(C)C(C)C3=O)n2)cc1 (centres undefined)	–	–	60.7	–	–	–
CC(C)CN1CCN(C(=O)COC(=O)c2ccc(S(C)(=O)=O)c([N+](=O)[O-])c2)CC1	·	·	·	·	·	–
Cc1ccc(C)c(NC(=S)c2ccccn2)c1	15	–	–	–	–	–
N/C(Cc1ccc(Cl)c(Cl)c1)=N\OC(=O)c1cccs1	–	–	–	–	–	64
CCc1cc2c(=O)n(-c3ccc(C)cc3)cnc2s1	4.2	–	–	–	–	–
CC(C)c1cccc(-c2csc(C(O)c3cccc(Cl)c3)n2)c1 (centres undefined)	·	·	·	·	·	–
N#Cc1cnn2cc(-c3ncc(C(F)(F)F)cc3Cl)cnc12	–	–	–	–	–	–
Cc1cc(C)c2nc(SCC(=O)N3CC(=O)Nc4ccccc43)c(C#N)cc2c1	3.5	–	–	–	–	–
Oc1[nH]c2ccccc2c1N=Nc1ccccc1F	4.1	–	–	–	–	–
CC(C)c1onc(C(=O)N2CCCCCC2)c1[N+](=O)[O-]	–	–	–	–	–	–
N/C(=N\OC(=O)/C=C/c1ccccc1)c1cccnc1	–	–	81	–	–	–
Cn1nc(C(C)(C)C)cc1C(=O)N1CCCC(c2cc(C(=O)NCc3ccccc3)no2)C1 (centres undefined)	·	·	·	·	·	–
Cn1cccc1C(=O)NC(=O)COC(=O)c1ccc(S(C)(=O)=O)c([N+](=O)[O-])c1	·	·	·	·	·	–
COc1ccc(Cn2cc(CN3CC(N4CC=CC4)CS3(=O)=O)nn2)cc1 (centres undefined)	·	·	·	·	·	–
Nc1nc2c(ncn2[C@@H]2O[C@H](CNCc3cnc(N4CCOCC4)s3)[C@@H](O)[C@H]2O)c(=O)[nH]1	·	·	·	·	·	–
CN(C)c1ccc(C=Cc2cnccn2)cc1	·	·	·	·	·	79.8
COC(=O)c1sccc1N/N=C/c1cccc(OC)c1O	3.6	–	–	–	180.0	–
Cc1cccc(-c2cc3c(N=O)c4ccccc4c-3n[nH]2)c1	3.8	–	63	–	142	–
COc1cccc(C(O)c2ncc(-c3cccc(C(F)(F)F)c3)[nH]2)c1 (centres undefined)	·	·	·	·	·	–
CC(C)(C)c1ccc(C(O)c2ncc(-c3ccc(F)cc3)[nH]2)cc1 (centres undefined)	·	·	·	·	·	–
CCc1ccc(C(O)c2ncc(-c3ccccc3Cl)[nH]2)cc1 (centres undefined)	·	·	·	·	·	–
SMILES	NF-kB neuron act	FLuc act counter	FLuc inh counter	PPC-1+TRAIL kill	APP 5'UTR act	TRAIL sens C8
Cc1cc(C)c2sc(N(CCCN(C)C)C(=O)c3ccc(S(=O)(=O)N4CCc5ccccc5C4)cc3)nc2c1	·	·	·	·	·	92
Cn1c(=O)c2c(n(C)c1=O)n(C)c(=O)n2C	·	·	·	·	·	–
Clc1ccccc1-c1nnc(-c2cccs2)o1	6	–	57	–	182	–
COc1cc(/C=C/C2=NNC(=O)CC2)cc(OC)c1OC	·	·	·	·	·	–
Cc1ccc(/C=C/C(=O)c2nc3ccccc3[nH]2)cc1	–	–	93.5	–	–	–
N/C(=N\OC(=O)c1ccco1)c1cccnc1	–	–	–	–	–	–
NC(COCc1ccccc1)c1csc(Nc2nncc3ccccc23)n1 (centres undefined)	·	·	·	·	·	–
Cc1ccn2c(C(=O)CSc3ccccc3)c(C)nc2c1	–	–	–	–	–	–
CCN=c1scc(C)n1/N=C/c1ccc(O)c(O)c1O	–	–	76.4	–	–	–
Cc1cccc(NC(=O)/C(C#N)=C/c2ccc(Cl)cc2)n1	·	·	·	·	·	–
Cc1ccccc1-c1nnc(NC(=O)c2cc3ccccc3oc2=O)s1	–	–	–	–	–	·
COc1ccc(-c2cc(C(=O)O)nc3ccc4ccccc4c23)cc1OC	–	–	65	–	–	–
O=C(Nc1ccc2ccccc2c1)c1cccc(F)c1	·	·	·	–	·	–
COc1ccc(-c2nn(-c3ccccc3)cc2C(=O)Nc2ccc(C(=O)O)cc2)cc1OC	·	·	·	·	·	–
N/C(=N\OC(=O)CCC1CCCC1)c1ccccn1	–	–	84	–	–	–
Cc1cccc(C)c1NC(=O)C1(C)CN(S(C)(=O)=O)CC(=O)N1Cc1ccco1 (centres undefined)	·	·	·	·	·	–
COC(=O)[C@]12CCCCC=C1N(Cc1ccc(Cl)cc1Cl)C(=O)[C@H](CC(=O)N1CCSCC1)C2	·	·	·	·	·	–
COc1ccc(Cc2c(C3CCCCC3)nc3cc(C)c(Br)c(C)n23)c(C)c1	·	·	·	·	·	–
COc1ccc(NS(=O)(=O)c2cccc(C(=O)N/N=C/c3c(F)c(F)c(F)c(F)c3F)c2)cc1	·	·	·	·	·	66.4
COc1ccc(NC(=O)c2cccc(NC(=O)c3ccccc3)c2)cc1	·	·	·	·	·	–
Cc1[nH]n(-c2ccccc2)c(=O)c1N=Nc1ccccc1	3.96	–	–	–	–	–
CCC(C)(C)c1ccc2c(c1)C(=O)c1ccccc1C2=O	–	–	–	–	182	–
CC(C)CC1C(=O)N(Cc2cn(CC3CCCCC3)nn2)CCS(=O)(=O)N1Cc1ccc(-c2ccc(F)nc2)cc1 (centres undefined)	·	·	·	·	·	–
O=C(/C=C/Nc1ccccc1C(=O)O)c1cccs1	–	–	65	–	–	–
COc1ccc(OC)c(/C=C/C(=O)Nc2ccc3c(c2)CCC3)c1	–	–	–	–	–	–
SMILES	NF-kB neuron act	FLuc act counter	FLuc inh counter	PPC-1+TRAIL kill	APP 5'UTR act	TRAIL sens C8
O=C(NCCc1ccccc1)NC1CCCCC1	3.4	–	–	–	–	–
O=C(Nc1ccc(NC(=O)C2CC2)nc1)c1ccccn1	–	–	62.1	–	–	–
COC(=O)C[C@@H]1CC[C@H](NC(=O)Nc2ccc(F)cc2)[C@@H](CO)O1	·	·	·	·	·	–
c1cncc(-c2csc(-c3cccnc3)n2)c1	·	·	·	·	·	–
Cc1ccnc(NC(=O)c2sc3ccccc3c2Cl)c1	3.6	–	92	76	148	92
CCCc1ccc(OC(=O)c2ccc(O)cc2Cl)cc1	4.3	–	–	–	218	–
COc1ccc(C(=O)Nc2ccccc2C(=O)Nc2ccccc2)cc1	·	·	·	·	·	–
Cc1ccc(F)c(S(=O)(=O)NC(=O)C2(C)CCN2C(=O)Cc2ccccc2)c1 (centres undefined)	·	·	·	·	·	–
COc1cc(/C=N/NC(=O)c2nnn(-c3nonc3N)c2C)ccc1OCc1ccc(Cl)cc1	·	·	·	·	·	56
O=C(O/N=C1/CCSc2ccccc21)c1ccccc1	–	–	75	–	–	–
CCOc1ccc(-c2cccc(NS(=O)(=O)c3cccc([N+](=O)[O-])c3)c2)nn1	·	·	·	·	·	–
Oc1ccc(-c2nc(-c3ccc(O)c(O)c3)cs2)cc1	3.81	–	–	–	–	–
COc1ccc(-c2csc(-c3ccc(C(=O)O)cc3)n2)cc1	7.6	–	–	–	–	–
COc1ccc(-n2ncc3c(N4CCC(C)CC4)ncnc32)cc1	·	·	·	·	·	–
